Compound activity: PubChem BioAssay, The Scripps Research Institute Molecular Screening Center
Sampled rows, rich in hits. Any-hit rate of the full collection: about 2%.
CHRM5 PAM: human M5 muscarinic receptor positive allosteric modulators, primary screen, CHO-K1 cells, Fluo-8 calcium fluorescence | CHO-K1 hM5, ACh EC20 PAM; 0% = ACh EC20, 100% = ACh EC100 | AID 624038, 2012 | activation, % at 3 µM | hit rate 0.3% among 360,000;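 active means activation above the run cutoff, the mean activation of all test compounds plus 3 SD, cut at about 18% in these data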
Target sequence (P08912 whole entry, looked up): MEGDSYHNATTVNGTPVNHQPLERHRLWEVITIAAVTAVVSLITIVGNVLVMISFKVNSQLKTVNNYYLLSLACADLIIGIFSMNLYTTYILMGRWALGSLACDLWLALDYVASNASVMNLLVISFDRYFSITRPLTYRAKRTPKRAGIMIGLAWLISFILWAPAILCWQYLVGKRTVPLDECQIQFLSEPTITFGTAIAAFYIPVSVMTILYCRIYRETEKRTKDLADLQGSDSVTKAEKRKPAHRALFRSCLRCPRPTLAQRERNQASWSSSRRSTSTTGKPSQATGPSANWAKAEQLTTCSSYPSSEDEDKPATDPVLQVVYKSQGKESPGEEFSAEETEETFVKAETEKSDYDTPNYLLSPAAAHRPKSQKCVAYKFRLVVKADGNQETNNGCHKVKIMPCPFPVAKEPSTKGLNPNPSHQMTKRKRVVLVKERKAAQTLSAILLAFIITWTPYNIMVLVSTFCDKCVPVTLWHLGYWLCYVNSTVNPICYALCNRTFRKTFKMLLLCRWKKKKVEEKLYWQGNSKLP
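system = human M5 receptor in CHO-K1 cells | reagent = EC20 acetylcholine as agonist stimulus | compound dosing = single-point, 3 µM nominal | incubation = Fluo-8 loading 80 min at 37 °C plus 30 min room temperature | detection = Fluo-8 calcium dye fluorescence, kinetic read | benchmarks = low control EC20 acetylcholine (0%), high control EC100 acetylcholine (100%)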
CHRM5 antagonist: human M5 muscarinic receptor antagonists, primary screen, CHO cells, Fluo-8 calcium fluorescence. CHO-hM5 cells, ACh EC80. inhibition, % at 3 µM. hit rate 0.59% among 360,000;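 active means inhibition above a per-plate cutoff, the mean of that plate's test compounds plus 3 SD, cut at about 27% in these data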;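 further: 0% = acetylcholine EC80 with DMSO and 100% = DMSO without agonist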
CHRM1 PAM: human M1 muscarinic receptor positive allosteric modulators, primary screen, CHO-K1 cells, Fluo-8 calcium fluorescence, 1536-well; Muscarinic acetylcholine receptor M1 (Homo sapiens), P11229; CHO-K1 hM1, ACh EC20; 0% = ACh EC20, 100% = maximal ACh; activation, % at 3 µM; hit rate 0.088% among 360,000; AID 588819, 2011; in the data active means activation above about 19%, passing the limit was not always enough
M1 ag: human M1 muscarinic receptor agonists, primary screen, Fluo-8 calcium fluorescence, CHO-K1 cells, HTS; CHO-K1 hM1, agonist mode; 0% DMSO, 100% acetylcholine EC100; activation, % at 3 µM; hit rate 0.33% among 360,000; AID 588814, 2011;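 active means activation above the run's mean compound activation plus 3 SD, cut at about 16% in these data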;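 further: peak over basal fluorescence ratio within a 140 s kinetic read after compound addition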
CHRM1 antagonist: human M1 muscarinic receptor antagonists, primary screen, CHO-K1 cells, Fluo-8 calcium fluorescence, 1536-well. hit rate 1.3% among 360,000. inhibition, % at 3 µM. AID 588852, 2011. Muscarinic acetylcholine receptor M1 (Homo sapiens), P11229. CHO-K1 hM1, ACh EC80 antagonist;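 active means percent inhibition above its own plate's cutoff, namely the mean of that plate's compound wells plus 3 SD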;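 further: peak over basal fluorescence ratio during 140 s after agonist addition; 0% = ACh EC80 plus DMSO and 100% = DMSO alone without agonist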
CHRM5 agonist: human M5 muscarinic receptor agonists, primary screen, CHO-K1 cells, Fluo-8 calcium fluorescence. CHO-K1 hM5 cells; 0% DMSO wells, 100% maximal acetylcholine response. activation, % at 3 µM. hit rate 0.19% among 360,000. AID 624037, 2012;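 active means activation above the run's mean over test compounds plus 3 SD, cut at about 23% in these data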;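 further: signal is peak over basal fluorescence ratio across the kinetic read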
An asterisk follows results filed as active.

SMILES	CHRM5 PAM	CHRM5 antagonist	CHRM1 PAM	M1 ag	CHRM1 antagonist	CHRM5 agonist
CN1C(=O)C(O)N=C(c2ccccc2)c2ccccc21 (centres undefined)	-6.2	12.0	-25.2	-11.3	37.5*	-7.5
CC(C)Nc1ccc(Nc2ccccc2)cc1	-4.7	10.7	-24.7	-8.0	53.3*	-6.0
O=[N+]([O-])c1cccnc1N1CCCNCC1	-18.1	24.9	-28.4	-0.5	47.6*	-7.7
Fc1ccc(C(OCCN2CCCC2)c2ccc(Br)cc2)cc1 (centres undefined)	-17.8	37.7*	-23.0	-7.6	81.0*	-5.1
O=[N+]([O-])c1ccc(N2CCCCCC2)c2nonc12	-34.4	58.3*	-32.7	145.4*	53.2*	544.7*
COC(=O)C1=C(c2cc3ccccc3o2)C[C@@H]2CC[C@H]1N2C(=O)NCc1ccc(F)cc1	-22.6	9.4	-38.0	-12.0	66.9*	-12.2
Cn1cc(C(=O)c2ccccc2)c2ccccc21	-11.2	-2.8	-0.5	-10.6	-11.1	30.8*
CC(=O)c1cn(Cc2ccc(C#N)cc2)c2ccccc12	-15.8	42.0*	5.7	-2.2	-4.2	-1.7
Cc1ccc(-c2cc(-c3ccc(C)cc3)[n+](-c3ccc(C(=O)[O-])cc3)c(-c3ccc(C)cc3)c2)cc1	0.5	6.2	12.3	9.1	-4.8	-8.8
COc1cccc(C(=O)C2CCCN(Cc3cccc4c3OCO4)C2)c1 (centres undefined)	-18.4	16.1	-29.0	-10.4	65.1*	-5.9
O=C1NC(=O)C(C2CCCCCC2)C(=O)N1	5.0	0.7	26.1*	3.2	-30.3	3.0
Cc1ccc(C(O)P(=O)(Oc2ccccc2)Oc2ccccc2)cc1 (centres undefined)	-1.0	2.2	4.3	-1.5	-8.3	0.2
C[C@@H]1CN(C2CCC(C#N)(c3ccc(F)cc3)CC2)CC[C@]1(C(=O)O)c1ccccc1 (some centres undefined)	-3.5	-2.3	-4.6	-0.5	12.9	1.1
CCN1C(=O)CC(=O)N(CC)C1=S	-2.0	-0.3	2.3	0.1	-11.4	2.9
Cc1ccc(-c2cc(-c3ccccc3)cc(-c3ccccc3)[n+]2-c2ccccc2)cc1	-41.6	48.6*	-33.2	-2.4	77.8*	-4.6
O=C1Nc2ccccc2C(c2ccccc2)=NC1O (centres undefined)	-1.4	-5.3	17.8	-2.2	-14.5	-3.0
C=CCOC(=O)N1Cc2ccccc2-n2nncc2C1	-3.1	7.8	-2.4	-3.8	0.8	2.5
COc1ccc(C(=O)C2CCCN(Cc3ccsc3)C2)cc1OC (centres undefined)	-2.2	11.8	-24.6	-9.8	20.8	-10.8
O=C1NC(=S)NC(=O)C1=Cc1cccc2cc3ccccc3cc12	5.9	-10.1	11.6	-5.3	-14.3	-4.8
Cc1nc2ccc(Br)cc2c(=O)n1-c1ccc([N+](=O)[O-])c(C(F)(F)F)c1	-26.9	31.6*	-12.7	5.1	35.7*	11.4
CC1CC2(C)C(CCC3C2CCC2(C)C(OP(=O)(N4CC4)N4CC4)CCC32)CC1=O (centres undefined)	3.0	3.6	4.0	-7.1	102.1*	-3.1
Fc1ccc(C(OCCN2CCCC2)c2ccc(F)cc2)cc1	-18.4	53.7*	-22.7	-9.1	79.0*	-5.0
CN(C)C1CCc2[nH]c3c(F)cc(F)cc3c2C1 (centres undefined)	-3.3	5.7	-17.7	-8.6	34.6*	-2.2
C1CCC2CCCCC2C1 (centres undefined)	-0.2	-0.8	2.7	-0.9	-6.4	2.7
O=C(O)Cn1cc(C(=O)c2ccccc2)c2ccccc21	-0.6	2.8	9.5	-1.0	-14.6	-0.9
SMILES	CHRM5 PAM	CHRM5 antagonist	CHRM1 PAM	M1 ag	CHRM1 antagonist	CHRM5 agonist
O=C1CN=C(c2ccc(Cl)cc2)c2oc3ccccc3c2N1	2.9	1.8	8.6	17.8*	-14.0	3.9
COc1ccc(C(=O)C2CCCN(CC3CCCCC3)C2)cc1OC (centres undefined)	-7.1	3.6	-33.2	-11.2	77.6*	-3.0
CN1/C(=C\C=C2C(=O)NC(=S)NC2=O)C(C)(C)c2ccccc21	-23.9	22.4	-25.7	63.3*	27.2*	103.7*
COc1cc(C2(C#N)CCN(C)CC2)cc(OC)c1OC	9.0	0.3	-0.5	-2.3	-13.5	-1.8
COC(=O)C1=C(c2ccc(F)cc2F)C[C@@H]2CC[C@H]1N2C(=O)NCCOc1ccccc1	7.5	7.9	6.0	-6.1	-3.6	-5.1
COc1ccc(CN2CCCC(C(=O)c3ccc(Cl)cc3)C2)c(OC)c1 (centres undefined)	-11.6	12.0	-23.5	-5.5	38.6*	-14.3
CC(=O)Nc1cc([As](=O)(O)O)ccc1O	-13.1	12.5	-6.2	19.7*	-17.8	26.8*
C[C@]12CCC3C(CC[C@H]4C[C@H](O)CC[C@]34C)C1CC(=O)[C@@H]2O (some centres undefined)	-14.5	1.6	-7.4	1.7	-5.2	5.2
C#C[C@]1(O)CCC2C3CCC4=C/C(=N/OCC(=O)NC(C)C(=O)NC(CCSC)C(=O)O)CC[C@]4(C)C3CC[C@@]21C (some centres undefined)	-3.5	8.0	2.3	-5.9	-4.1	0.1
COc1ccc(CN2CCCC(C(=O)c3cccc(Cl)c3)C2)cc1 (centres undefined)	-16.1	5.3	-26.9	-5.3	42.2*	-20.8
CC(=O)CCC(C)=O	-1.8	1.7	4.4	-0.2	-11.0	1.4
CCc1ccc(CNCCc2ccc(F)cc2)cc1	-1.8	0.5	-20.6	-5.1	16.4	-2.0
Cn1c(O)c(/C=C/C=Nc2ccccc2)c(=O)n(C)c1=S	-6.7	13.5	-16.6	58.5*	34.4*	13.7
Cc1cccc(-n2c(O)c(/C=C/C=Nc3ccccc3)c(=O)[nH]c2=O)c1	1.8	3.9	-9.3	7.0	7.5	7.9
COc1ccc2oc3c(c2c1)NC(=O)CN=C3c1ccccc1	3.9	-2.9	-8.9	-2.0	2.3	-4.9
CC(=O)Nc1cccc([As](=O)(c2cccc(NC(C)=O)c2)c2cccc(NC(C)=O)c2)c1	0.9	9.3	15.1	-0.5	-16.6	1.9
